What was measured:
[1] = tested on: Wistar rats; test: Histology and immunohistochemistry of mandibles; type: in vivo, rat
[2] = tested on: Wistar rats; test: MicroCT analysis of dentoalveolar tissues; type: in vivo, rat; conditions: for Rats with aberrant crown and root morphology of mandibular third molars: high dose (1.0 mg/kg) from PND7, PND37
How it was run: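 Daily oral gavage began at PND7 (vehicle, or test compound at 0.1 or 1.0 mg/kg), and formalin-fixed heads (5 per sex per group) were scanned by microCT at PND14 and PND37. PND37 thresholds were enamel 1500 and dentin/bone 650 mg HA/cm³. Alveolar bone included buccal/lingual, interdental and mesial rise regions. Read-outs were second-molar tissue volumes and densities, first-molar root lengths, and third-molar tissue thickness. Analysis was one-way ANOVA, p<0.05.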

[3] = tested on: constitutive FGFR3 signaling; conditions: mouse model of achondroplasia; cited from earlier work
[4] = tested on: CYP 3A4; conditions: liver; cited from earlier work
[5] = female rats, high dose, PND37, vs vehicle
[6] = male rats, high dose, PND37, vs vehicle

CCN1CCN(c2ccc(Nc3cc(N(C)C(=O)Nc4c(Cl)c(OC)cc(OC)c4Cl)ncn3)cc2)CC1 [infigratinib, 3-(2,6-Dichloro-3,5-dimethoxy-phenyl)-1-{6-[4-(4-ethyl-piperazin-1-yl)-phenylamino]-pyrimidin-4-yl}-1-methyl-urea]
Rats with root resorption (cathepsin K staining) ([1]; female rats, high dose, PND37 (vehicle 75%)): 25%
Rats with root resorption (cathepsin K staining) ([1]; female rats, low dose, PND37 (vehicle 75%)): 50%
Rats with root resorption (cathepsin K staining) ([1]; male rats, low or high dose, PND37 (vehicle 25%)): no male rats in either low or high dose groups exhibited root resorption
Rats with aberrant crown and root morphology of mandibular third molars ([2]; female rats): 100%
Alveolar bone density ([2]; female rats, high dose, PND14, vs vehicle): decreased alveolar bone density
Pulp density of mandibular second molars ([2]; female rats, high dose, PND37): significant increase
Reduction of mandibular first molar dentin volume ([2]; female rats, high dose, PND37, in comparison to the other groups): 12%
Decrease of first molar lingual root length [2, 5]: 9%
Decrease of first molar mesial root length [2, 5]: 8%
Decrease of mandibular third molar dentin volume [2, 5]: 40%
Decrease of mandibular third molar enamel volume [2, 5]: 64%
Decrease of root dentin volume [2, 5]: 21%
Alterations in dental tissues ([2]; low dose (0.1 mg/kg)): did not detect any alterations
Rats with aberrant crown and root morphology of mandibular third molars ([2]; male rats): 80%
Decrease of mandibular third molar dentin volume [2, 6]: 28%
Decrease of mandibular third molar enamel thickness [2, 6]: 33%
Decrease of mandibular third molar enamel volume [2, 6]: 61%
Decrease of root dentin volume [2, 6]: 16%
Dentin mineral density of second molars [2, 6]: significantly higher
Effect on limb length and calvarial defects [3]: increase limb length and improve calvarial defects
Metabolism [4]: metabolized mainly via CYP 3A4

Reference: article PMC10784415 (Developmental dynamics : an official publication of the …, 2023)
